# Compound activity as filed in PubChem BioAssay.
# Hits are enriched below; roughly 3.4% of the tested compounds scored in any of these assays.
# PolyA inhibitor = yeast polyadenylation inhibition | activity score, % at 12 µM | actives 0.02% (n = 300,000) | S. cerevisiae SKY197-pL101 polyadenylation reporter, beta-gal luminescence; efflux-impaired pdr1/pdr3 knockout yeast; score 100 = 6 SD above DMSO;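 active means lowest replicate activity score at least 50, where 100 means six control SD above control mean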;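 further: yeast exposed to compound for 9 h at 30 °C; higher score means more reporter readthrough which indicates perturbed polyadenylation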
# AHR activator = activates the human aryl hydrocarbon receptor; AHR-responsive luciferase reporter cells, luminescence; activation, % at 5 µM; actives 2.5% (n = 320,000); AID 2796; in the data active means activation above about 47%;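 further: 0% = vehicle wells and 100% = reference agonist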
# APOBEC3G inh = inhibitors of human APOBEC3G DNA deaminase; Q9HC16; recombinant A3G, ssDNA deamination FAM/TAMRA fluorescence; inhibition, % at 20 µM; actives 0.28% (n = 330,000);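 active means inhibition of at least 40% at 20 µM, with no more than 30% in the related APOBEC3A deaminase screen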;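 further: plate controls were DMSO wells with A3G for no effect and wells lacking A3G enzyme for full effect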
# A3A deaminase = blocks human APOBEC3A ssDNA deamination; inhibition, % at 20 µM; P31941; actives 0.41% (n = 330,000); AID 493011; recombinant A3A, FAM/TAMRA ssDNA deamination fluorescence;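 active means at least 40% inhibition at 20 µM here, with at most 30% in a related deaminase screen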;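 further: plate controls were A3A with DMSO for no effect and wells lacking A3A enzyme for full effect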
# UCH37 inh = blocks the human deubiquitinase UCH37 | Q9Y5K5 | inhibition, % (concentration not given with the values) | purified proteasome/UCH37, Ub-AMC cleavage fluorescence | actives 0.33% (n = 330,000);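 active means mean inhibition over replicate wells above about 20%, limit read from the data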;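 further: 0% = compound-free wells with enzyme and 100% = wells lacking proteasome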
#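 Assay system: Proteasome-bound UCH37. Buffer or medium: pH 7.4 Tris-HCl (50 mM) with ovalbumin, ATP-MgCl2, DTT. Incubation: 30 min preincubation with enzyme, 25 min cleavage at room temperature. Measured by: fluorescence, ex 355 nm, em 460 nm. Read-out basis: percent inhibition. Control set: wells without proteasome as full block, compound-free enzyme plus substrate as uninhibited.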
# Arr AP2 block = inhibitors of human beta-arrestin and AP2 interaction; actives 0.31% (n = 340,000); inhibition, % at 10 µM; AID 504490; FITC-arrestin peptide / GST-AP2 beads, flow cytometry; AP2 beta2 appendage carries R879A mutation;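 active means inhibition above a set limit, near 3 SD of compounds lacking own fluorescence, cut at about 54% in these data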;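 further: plate controls were DMSO wells for no effect and 5 µM unlabelled arrestin peptide for full effect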
#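 System: GST-AP2 R879A glutathione beads. Medium: PBS with 0.05% Tween 20 and 0.1% BSA. Also added: FITC-arrestin peptide, 50 nM. Incubation: 12 min plus 1 h, RT. Measured by: high-throughput flow cytometry of beads, ex 488, em 535 nm. Evaluation: percent drop in bead-associated FITC signal.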
# Arr AP2 CP1 = blocks beta-arrestin peptide binding to human AP2; actives 2% (n = 1,300); GST-AP2 beads, FITC arrestin peptide binding, flow cytometry; GST-fused beta2-adaptin appendage, R879A mutant; inhibition, % at 10 µM; shares compounds with Arr AP2 block; AID 504908;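 active means inhibition above a set limit, roughly 3 SD of non-fluorescent compound noise, cut at about 38% in these data; inactive means inhibition at or below that limit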;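 further: loss of bead fluorescence from 50 nM FITC arrestin peptide bound to appendage; 0% = negative control wells and 100% = excess unlabelled arrestin peptide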
# Target sequence (P63010 whole entry, looked up, the tested form may be a part, one chain of several): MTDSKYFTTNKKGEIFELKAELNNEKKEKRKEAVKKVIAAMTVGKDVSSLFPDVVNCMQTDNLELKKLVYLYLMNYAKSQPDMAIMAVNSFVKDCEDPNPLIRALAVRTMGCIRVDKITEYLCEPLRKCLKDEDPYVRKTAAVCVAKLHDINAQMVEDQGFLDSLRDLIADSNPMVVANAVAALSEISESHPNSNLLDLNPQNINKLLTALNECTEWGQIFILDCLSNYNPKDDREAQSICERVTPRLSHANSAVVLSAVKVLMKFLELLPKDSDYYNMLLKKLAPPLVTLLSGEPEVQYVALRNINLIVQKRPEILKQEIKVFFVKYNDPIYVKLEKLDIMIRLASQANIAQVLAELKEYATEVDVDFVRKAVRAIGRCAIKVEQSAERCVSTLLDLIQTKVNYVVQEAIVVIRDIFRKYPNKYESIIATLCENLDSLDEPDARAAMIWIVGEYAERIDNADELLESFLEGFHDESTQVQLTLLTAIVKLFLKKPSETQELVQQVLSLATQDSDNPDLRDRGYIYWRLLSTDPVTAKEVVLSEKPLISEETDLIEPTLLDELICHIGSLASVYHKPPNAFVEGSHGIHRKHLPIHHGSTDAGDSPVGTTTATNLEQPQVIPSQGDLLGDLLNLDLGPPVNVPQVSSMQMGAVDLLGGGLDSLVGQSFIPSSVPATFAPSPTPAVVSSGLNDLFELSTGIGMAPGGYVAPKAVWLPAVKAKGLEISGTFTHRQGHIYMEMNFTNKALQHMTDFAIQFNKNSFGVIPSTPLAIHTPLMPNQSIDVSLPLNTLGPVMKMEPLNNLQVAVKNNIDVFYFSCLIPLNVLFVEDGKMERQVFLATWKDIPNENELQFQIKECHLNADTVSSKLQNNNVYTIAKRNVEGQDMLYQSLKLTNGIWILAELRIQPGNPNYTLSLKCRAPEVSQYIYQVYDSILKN
# GST-FITC bead = counter-screen for beta-arrestin AP2 inhibitors: GST-GSH bead binding; inhibition, % at 10 µM; shares compounds with Arr AP2 block; AID 588338; GST-fluorescein binding to GSH beads, fluorescence; actives 2% (n = 1,300);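 active means inhibition above 50%, about 3 SD of the inhibition seen with non-fluorescent compounds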;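 further: fluorescein maleimide labelled GST captured on 4 micron glutathione beads; higher means more loss of bead fluorescence from quenching or blocked binding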
# Starred values were filed as active, the others as inactive; nt = not tested or not shown.
SMILES,PolyA inhibitor,AHR activator,APOBEC3G inh,A3A deaminase,UCH37 inh,Arr AP2 block,Arr AP2 CP1,GST-FITC bead
O=C(CN1C(=O)COc2ccccc21)NCCCN1CCCC1,14,0,-4,-4,-1,64*,-2,-7
Cc1cc(=O)c2c(C)nn(-c3ccccc3)c2[nH]1,13,0,-3,2,2,19,nt,nt
O=C(NCc1ccccc1Cl)c1cnccc1C(F)(F)F,5,-1,0,3,1,55*,-4,-9
Cc1cnc(C(=O)Nc2ccc(OC(F)(F)F)cc2)cn1,-17,-5,-2,4,1,55*,5,-16
Cc1cccc(NC(=O)Nc2cnccn2)c1,12,39,1,-2,3,18,5,-5
CCNC(=S)NN=C(C)c1cccc(C(F)(F)F)c1,nt,nt,nt,nt,6,nt,nt,nt
C=CCN1C(=O)c2ccc(C(=O)N3CCN(S(=O)(=O)c4cccc(F)c4)CC3)cc2C1=O,39,0,-5,1,1,66*,5,-10
O=C(CNC(=O)c1ccc(S(=O)(=O)N2CCCCC2)cc1)NN=Cc1ccco1,nt,nt,nt,nt,-1,nt,nt,nt
N#Cc1cccc(C(c2nnnn2C2CCCC2)N2CCC(Cc3ccccc3)CC2)c1 (stereo unspecified),-1,3,-1,0,1,69*,-12,0
Cc1csc(NN=Cc2cccnc2)n1,nt,nt,nt,nt,11,nt,nt,nt
CCn1c(=O)n(CC)c2cc(N3CCCC3)c(NC(=O)c3ccc(F)cc3)cc21,8,4,32,-3,nt,7,11,1
CCOc1ccc(NS(=O)(=O)c2cccc(C(=O)NCC3(N(C)C)CCCCC3)c2)cc1,nt,nt,-1,4,4,-5,5,-12
C[C@H](NC(=O)c1cc2c(cn1)[nH]c1ccccc12)C(=O)O,-5,nt,37,2,nt,-19,nt,nt
CCOc1ccc(OCCCC(=O)N2CCN(S(=O)(=O)c3ccccc3C#N)CC2)cc1,nt,0,-3,2,1,57*,-14,0
Cc1ccc(SCC(=O)OCC(=O)NCCNC(=O)COC(=O)CSc2ccc(C)c(C)c2)cc1C,-10,-1,-4,1,2,68*,-4,-2
CCC(=O)Nc1ccc(C(=O)c2ccccc2)cc1,1,-3,-1,5,1,84*,-1,-13
CC(C)Cn1c(N)c(C(=O)COC(=O)c2ccc(O)cc2)c(=O)n(C)c1=O,-16,7,-3,-1,2,-8,-8,-12
CC(=O)CC(=O)Nc1ccc(C(N)=O)cc1,3,-5,3,3,-1,46,-9,-6
CCOc1ccccc1CN1CCN(Cc2cn(C)nc2-c2ccccc2)CC1CCO (stereo unspecified),-2,2,-4,6,nt,54*,7,5
CN(C)S(=O)(=O)c1cc(NC(=O)COC(=O)C2CSC3(C)CCC(=O)N23)ccc1Cl (stereo unspecified),15,1,-8,2,1,8,-5,-10
CCc1nnc(NC(=O)COc2ccc3c(c2)OCO3)s1,10,38,-7,1,-1,17,nt,nt
COC(=O)c1ccc(CN2CCC(Oc3cccc(C(=O)N4CCOCC4)c3)CC2)cc1,-8,-3,-6,0,1,70*,3,-4
Cc1ccc(NS(=O)(=O)c2cccc(C(=O)N3CCCC(C)C3)c2)cc1 (stereo unspecified),11,7,-6,1,1,58*,24,4
CCCN=C(C)C1=C(O)c2ccccc2C1=O,9,-2,-6,9,6,3,nt,nt
CC(C)c1ccc(OCc2ccc(C(=O)N3CCN(c4ccccn4)CC3)cc2)cc1,0,4,-3,-1,2,56*,11,-7
SMILES,PolyA inhibitor,AHR activator,APOBEC3G inh,A3A deaminase,UCH37 inh,Arr AP2 block,Arr AP2 CP1,GST-FITC bead
COc1cc(/C=C/C(=O)O)ccc1OS(=O)(=O)c1cc(Br)ccc1C,nt,-1,-5,-4,4,56*,-7,5
Cc1onc(-c2ccc3c(c2)OCO3)c1-c1ccc2[nH]ccc2c1,-17,26,5,2,2,-9,nt,nt
CCC(=O)Nc1cc(Cl)ccc1C(=O)O,7,0,-2,-1,1,2,nt,nt
COc1cccc(-n2nc3c(=S)[nH]nc(C)c3c2C)c1,-4,3,-1,-2,0,85*,17,-4
CC(=NNC(=O)c1ccc2c(c1)OCCO2)c1ccc([N+](=O)[O-])cc1,nt,nt,nt,nt,3,nt,nt,nt
Cn1c2ccc(F)cc2c2nc3ccccc3nc21,15,43,-7,1,-17,6,nt,nt
Cc1cc(Nc2ccc(Cl)cc2)nc(N)n1,-2,7,-9,-6,5,3,nt,nt
O=[N+]([O-])c1ccc(Cl)c(S(=O)(=O)NC2=NCCC2)c1,nt,nt,-7,-1,1,24,nt,nt
COc1cc(C(=O)OCC(=O)c2c(N)n(C)c(=O)n(C)c2=O)ccc1OCCC(C)C,7,0,-5,-3,4,55*,6,-4
O=C(NCCCN1CCN(c2cccc(Cl)c2)CC1)C1CCC(=O)N1Cc1ccccc1Cl (stereo unspecified),-7,nt,nt,nt,0,4,6,-11
COc1ccc(NC(=O)c2cccc(S(=O)(=O)N3CCOCC3)c2)cc1,-12,13,-10,-4,2,61*,-6,-6
Cc1cc2nc3ccc(N(C)C)cc3nc2cc1N,-11,11,69,47,nt,64*,44*,21
CC(C(=O)Nc1ccc2c(c1)OCO2)c1ccc([N+](=O)[O-])cc1 (stereo unspecified),2,26,-3,-2,-2,65*,2,-2
COC(=O)c1c(C)noc1-c1ccc(Cl)cc1,-6,-3,-2,1,0,3,nt,nt
CCOc1ccc(/C=N/NC(=O)Cc2csc(Nc3cccc(C(F)(F)F)c3)n2)cc1,-8,3,-4,0,nt,86*,9,2
CCN(CC)C(=O)CSc1nnc2nnc3cc(Cl)ccc3n12,7,44,11,3,3,-9,nt,nt
CCCCOC(=O)c1ccc(NC(=O)COC(=O)C2CSC3(C)CCC(=O)N23)cc1 (stereo unspecified),-3,-1,2,1,3,2,-11,-6
C=C(C)C1CC=C(C)C(=NNC(=O)CCCNc2cccc(C)c2)C1 (stereo unspecified),nt,nt,nt,nt,2,nt,nt,nt
c1ccc2c(c1)CCc1c(-c3ccncc3)n[nH]c1-2,nt,44,-7,-3,4,-4,nt,nt
O=C(NCc1ccco1)C1CC(=O)N(c2ccc(Cl)cc2)C1 (stereo unspecified),-9,0,-4,2,4,58*,11,-5
Cc1cccc(-c2nc3cc(NC(=O)C4CCCO4)ccc3o2)c1 (stereo unspecified),2,2,nt,nt,-57,-7,nt,nt
